Rows were chosen to be rich in hits. Some 1.9% of all compounds tested hit in one or more screens of this group.
CHRM4 PAM: positive allosteric modulators of human muscarinic M4 receptor | 360,000 compounds, 0.4% hits | CHO-K1 hM4/Gqi5, Fluo-8 calcium fluorescence, ACh EC20; 0% = ACh EC20, 100% = maximal ACh | P08173 | activation, % at 3 µM;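 active = activation above its plate's cutoff, the mean activation of sample wells plus 3 SD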
Target sequence (P08173 whole entry, looked up): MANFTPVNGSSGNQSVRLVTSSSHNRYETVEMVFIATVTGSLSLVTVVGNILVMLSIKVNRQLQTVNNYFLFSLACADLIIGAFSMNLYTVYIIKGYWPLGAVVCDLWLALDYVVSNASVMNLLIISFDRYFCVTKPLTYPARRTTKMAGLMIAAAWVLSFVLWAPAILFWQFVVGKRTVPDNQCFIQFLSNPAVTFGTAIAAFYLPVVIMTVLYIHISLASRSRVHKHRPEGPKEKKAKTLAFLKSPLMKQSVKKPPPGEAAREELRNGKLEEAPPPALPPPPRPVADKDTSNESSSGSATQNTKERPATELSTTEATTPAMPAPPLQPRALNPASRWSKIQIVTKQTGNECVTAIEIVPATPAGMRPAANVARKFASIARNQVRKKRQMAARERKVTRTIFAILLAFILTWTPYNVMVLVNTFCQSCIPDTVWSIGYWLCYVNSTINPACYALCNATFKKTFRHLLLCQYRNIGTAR
CHRM4 agonist: agonists of human muscarinic M4 receptor (CHRM4). P08173. CHO-K1 hM4/Gqi5, Fluo-8 calcium fluorescence; vehicle 0%, full acetylcholine response 100%. activation, % at 3 µM. 360,000 compounds, 0.14% hits. AID 624127;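 active = activation above the run mean over all test wells plus 3 SD, cut at about 32% in these data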;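 also: peak over basal fluorescence ratio per well then scaled between controls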
M5 PAM: positive allosteric modulators of human muscarinic M5 receptor; P08912; CHO-K1 hM5, Fluo-8 calcium, ACh EC20 PAM; 0% = ACh EC20, 100% = ACh EC100; activation, % at 3 µM; 360,000 compounds, 0.3% hits; AID 624038;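 active = activation above the run cutoff, the mean activation of all test compounds plus 3 SD, cut at about 18% in these data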
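Measured by: Fluo-8 calcium fluorescence; material: human M5 receptor in CHO-K1 cells; schedule: Post-acetylcholine fluorescence recording 140 s; benchmarks: low control EC20 acetylcholine (0%), high control EC100 acetylcholine (100%); read-out: Max/basal fluorescence ratio as % of EC20–EC100 ACh window; compound: single dose, 3 µM nominal final test concentration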
CHRM4 antagonist: CHRM4 antagonism in calcium assay; P08173; CHO-hM4 cells, ACh EC80, Fluo-8 calcium fluorescence; inhibition, % at 3 µM; 360,000 compounds, 0.73% hits; AID 624125;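 active = inhibition above its plate's cutoff, the mean inhibition of sample wells plus 3 SD, cut at about 27% in these data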
M5 antag: blocks acetylcholine activation of human M5 receptor | CHO-hM5 cells, Fluo-8 calcium fluorescence, ACh EC80 | inhibition, % at 3 µM | 360,000 compounds, 0.59% hits | AID 624040;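 active = inhibition above a per-plate cutoff, the mean of that plate's test compounds plus 3 SD, cut at about 27% in these data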
M5 ag: CHRM5 agonism in calcium assay. P08912. CHO-K1 hM5 cells, Fluo-8 calcium fluorescence; 0% DMSO wells, 100% maximal acetylcholine response. activation, % at 3 µM. 360,000 compounds, 0.19% hits. AID 624037;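 active = activation above the run's mean over test compounds plus 3 SD, cut at about 23% in these data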;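 also: signal is peak over basal fluorescence ratio across the kinetic read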
A number is an active result.

NC(=S)Nn1c(-c2ccccc2)nc2ccccc2c1=O was read as CHRM4 PAM inactive, CHRM4 agonist inactive, M5 PAM 22.1, CHRM4 antagonist inactive, M5 antag inactive and M5 ag inactive.
For COc1ccc(NC(=O)c2cc(-c3cc(F)ccc3OC(C)C)n[nH]2)c(C)c1 the results were CHRM4 PAM inactive, CHRM4 agonist inactive, M5 PAM inactive, CHRM4 antagonist inactive, M5 antag inactive and M5 ag inactive.
`O=C(CCNS(=O)(=O)c1ccccc1)N1CCCCCC1` gave CHRM4 PAM 28, CHRM4 agonist inactive, M5 PAM inactive, CHRM4 antagonist inactive, M5 antag inactive and M5 ag inactive.
`OCCN(CC#CC(O)(c1ccccc1)c1cccc(F)c1)CCO` (stereo not given) gave CHRM4 PAM inactive, CHRM4 agonist inactive, M5 PAM inactive, CHRM4 antagonist inactive, M5 antag inactive and M5 ag inactive.
Cc1cccc(C)c1NC(=O)C1(C)CN(S(C)(=O)=O)CC(=O)N1CCc1ccc(O)cc1 (stereo not given) was read as CHRM4 PAM inactive, CHRM4 agonist inactive, M5 PAM inactive, CHRM4 antagonist inactive, M5 antag inactive and M5 ag inactive.
For COc1cccc(CNC(=O)c2ccc(CS(=O)Cc3ccccc3Cl)o2)c1 (stereo not given) the results were CHRM4 PAM inactive, CHRM4 agonist inactive, M5 PAM inactive, CHRM4 antagonist inactive, M5 antag inactive and M5 ag inactive.
`CCOc1ccccc1NC(=O)C1CC(=O)n2ncnc2N1` (stereo not given) gave CHRM4 PAM inactive, CHRM4 agonist inactive, M5 PAM inactive, CHRM4 antagonist 28.2, M5 antag inactive and M5 ag inactive.
`CC(C)CN(C(=O)CN(C)C(=O)Cc1c(F)cccc1Cl)c1c(N)n(CC(C)C)c(=O)[nH]c1=O` gave CHRM4 PAM inactive, CHRM4 agonist inactive, M5 PAM inactive, CHRM4 antagonist inactive, M5 antag inactive and M5 ag inactive.
Screening COc1ccc(CCC(C)N2CCC(Oc3ccc(C(=O)N4CCCC4)cc3)CC2)cc1 (stereo not given) returned CHRM4 PAM inactive, CHRM4 agonist inactive, M5 PAM inactive, CHRM4 antagonist 42, M5 antag inactive and M5 ag inactive.
For O=C(Nc1cnn(Cc2ccc(Cl)cc2Cl)c1)c1cc(-c2cccs2)on1 the results were CHRM4 PAM 31, CHRM4 agonist inactive, M5 PAM inactive, CHRM4 antagonist inactive, M5 antag inactive and M5 ag inactive.
COC(=O)NNC(=O)C(C)Oc1ccc(Cl)cc1Cl (stereo not given) was read as CHRM4 PAM 30, CHRM4 agonist inactive, M5 PAM inactive, CHRM4 antagonist inactive, M5 antag inactive and M5 ag inactive.
For CCN(CC)C(=O)c1cccc(-c2csc(C(O)c3cccc(Cl)c3)n2)c1 (stereo not given) the results were CHRM4 PAM inactive, CHRM4 agonist inactive, M5 PAM inactive, CHRM4 antagonist inactive, M5 antag inactive and M5 ag inactive.
For COc1ccc(-c2nc3ccc(Br)cn3c2Cc2ccccc2)cc1OC the results were CHRM4 PAM inactive, CHRM4 agonist inactive, M5 PAM inactive, CHRM4 antagonist inactive, M5 antag inactive and M5 ag inactive.
Screening CCOC(=O)/C(=C\C=C1/Sc2ccccc2N1CC)C(C)=O returned CHRM4 PAM inactive, CHRM4 agonist 52, M5 PAM inactive, CHRM4 antagonist inactive, M5 antag inactive and M5 ag 36.
Screening O=C(Nc1ccc2c(c1)OCO2)C1Cc2c(-c3ccc4c(c3)OCO4)ccnc2O1 (stereo not given) returned CHRM4 PAM inactive, CHRM4 agonist inactive, M5 PAM inactive, CHRM4 antagonist inactive, M5 antag inactive and M5 ag inactive.
CC(O)[C@H]1CNC(=O)C(=O)N1CCc1cc(C(F)(F)F)cc(C(F)(F)F)c1 (stereo not given in full) was read as CHRM4 PAM inactive, CHRM4 agonist inactive, M5 PAM inactive, CHRM4 antagonist inactive, M5 antag 42.5 and M5 ag inactive.
For CCCC(=O)Nc1ccc(OCC(O)CNC(C)C)c(C(C)=O)c1 (stereo not given) the results were CHRM4 PAM inactive, CHRM4 agonist inactive, M5 PAM inactive, CHRM4 antagonist 100, M5 antag inactive and M5 ag inactive.
`COc1ccc(-n2nnnc2C(c2cccc3ccccc23)N2CCN(C/C=C/c3ccccc3)CC2)cc1` (stereo not given) gave CHRM4 PAM inactive, CHRM4 agonist inactive, M5 PAM inactive, CHRM4 antagonist inactive, M5 antag inactive and M5 ag inactive.
Screening COc1ccc(N=C2CCS(=O)(=O)c3sccc32)cc1 returned CHRM4 PAM inactive, CHRM4 agonist inactive, M5 PAM inactive, CHRM4 antagonist inactive, M5 antag inactive and M5 ag inactive.
`COc1cccc(CNC(=O)CN2C(=O)c3ccccc3S2(=O)=O)c1` gave CHRM4 PAM 25, CHRM4 agonist inactive, M5 PAM inactive, CHRM4 antagonist inactive, M5 antag inactive and M5 ag inactive.
`O=C(CCC1CCCN(C2C3CC4CC(C3)CC2C4)C1)NCc1ccc(F)c(F)c1` (stereo not given) gave CHRM4 PAM inactive, CHRM4 agonist inactive, M5 PAM inactive, CHRM4 antagonist 40.6, M5 antag inactive and M5 ag inactive.
Screening CCc1ccc(Nc2n[n+](-c3ccccc3)c(-c3ccc(N(CC)CC)cc3)s2)cc1 returned CHRM4 PAM inactive, CHRM4 agonist 42, M5 PAM inactive, CHRM4 antagonist 30, M5 antag 36 and M5 ag inactive.
Screening COc1cccc(NC(=O)c2nc3nc(C)cc(C(F)F)n3n2)c1 returned CHRM4 PAM inactive, CHRM4 agonist inactive, M5 PAM inactive, CHRM4 antagonist inactive, M5 antag inactive and M5 ag inactive.
`O=C(Nc1cccc(C(=O)Nc2cccc(Br)c2)c1)c1ccccc1` gave CHRM4 PAM inactive, CHRM4 agonist inactive, M5 PAM inactive, CHRM4 antagonist inactive, M5 antag 29.9 and M5 ag inactive.
Screening O=C(Nc1cccn(Cc2ccc(F)cc2)c1=O)NC1CCCCC1 returned CHRM4 PAM inactive, CHRM4 agonist inactive, M5 PAM inactive, CHRM4 antagonist inactive, M5 antag inactive and M5 ag inactive.
For CCc1nc2c(OCC3COc4ccccc4O3)cccn2c1N(C)C(=O)c1ccccc1F (stereo not given) the results were CHRM4 PAM inactive, CHRM4 agonist inactive, M5 PAM inactive, CHRM4 antagonist inactive, M5 antag inactive and M5 ag inactive.
`Cc1cccc(C)c1NC(=O)C1(C)CSCC(=O)N1CCCn1ccnc1` (stereo not given) gave CHRM4 PAM inactive, CHRM4 agonist inactive, M5 PAM inactive, CHRM4 antagonist inactive, M5 antag inactive and M5 ag inactive.

Assay outcomes from PubChem.
